Assay results as given in paper PMC12433486 (Redox Biology, 2025).
≈ marks a conversion by molar mass, not a printed value. Positions of bridges follow the written chain, without caps; N, C: chain ends. Non-standard residues stand in square brackets, D forms with d. Residues, ends and D or L forms follow the SMILES beside them. *: point of attachment. Heptanoyl(6-Me) = CC(C)CCCCC(=O)*; Dab = NCC[C@H](N)C(=O)O

Experiments:
CRKP [1] = assay: Checkerboard microdilution assay; format: cell-based, Klebsiella pneumonia; conditions: for MIC of antibiotic: antibiotic alone; for FIC index (Au10): antibiotic in combination with Au10, CRKP; for FIC index (Au17): antibiotic in combination with Au17, CRKP; for FIC index (Auranofin): antibiotic in combination with auranofin
In short: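 Checkerboard: overnight cultures diluted 1000-fold, regrown to mid-log phase (OD600 0.6), diluted per CLSI and seeded in 96-well plates. Varying concentrations of gold test compound combined with varying antibiotic concentrations. Incubated 37 °C for 24 h, growth read at OD600. FICI calculated by a previously described method.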

CRKP (Clinical) = assay: MIC, broth microdilution; format: cell-based, Klebsiella pneumonia; conditions: 24 h; for MIC, CRKP (Clinical): gold complexes and antibiotics; for MIC: Klebsiella pneumoniae, read-out: MIC, CRKP (Clinical)
In short: (§1)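 Broth microdilution per CLSI guidelines in 96-well plates with test compound, incubated at 37 °C for 24 h. Growth was read on a microplate reader.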

CRPA (Clinical) = assay: MIC, broth microdilution; format: cell-based, Pseudomonas aeruginosa; conditions: 24 h; for MIC, CRPA (Clinical): gold complexes and antibiotics; for MIC: Pseudomonas aeruginosa, read-out: MIC, CRPA (Clinical)
In short: as §1

CRPA = assay: MIC, broth microdilution; format: cell-based, Pseudomonas aeruginosa; conditions: 24 h; for MIC, CRPA: gold complexes and antibiotics; for MIC: Pseudomonas aeruginosa, read-out: MIC, CRPA
In short: as §1

CRAB (Clinical) = assay: MIC, broth microdilution; format: cell-based; conditions: 24 h; for MIC, CRAB (Clinical): gold complexes and antibiotics; for MIC: read-out: MIC, CRAB (Clinical)
In short: as §1

CRKP [2] = assay: MIC, broth microdilution; format: cell-based, Klebsiella pneumonia; conditions: 24 h; for MIC, CRKP: gold complexes and antibiotics; for MIC: Klebsiella pneumoniae, read-out: MIC, CRKP
In short: as §1

VISA = assay: MIC, broth microdilution; format: cell-based, Staphylococcus aureus; conditions: gold complexes and antibiotics, 24 h
In short: as §1

CREC = assay: MIC, broth microdilution; format: cell-based, Escherichia coli; conditions: 24 h; for MIC, CREC: gold complexes and antibiotics; for MIC: Escherichia coli, read-out: MIC, CREC
In short: as §1

CREC (Clinical) = assay: MIC, broth microdilution; format: cell-based, Escherichia coli; conditions: 24 h; for MIC, CREC (Clinical): gold complexes and antibiotics; for MIC: Escherichia coli, read-out: MIC, CREC (Clinical)
In short: as §1

CRKP [3] = assay: Murine peritonitis infection model; format: in vivo, BALB/c mice; conditions: six mice per group, treated 1 h after i.p. CRKP
In short: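 Female BALB/c mice (18–20 g) randomized, six per group, and given 200 μL CRKP suspension i.p. Treatment began 1 h after infection: saline/PBS control, comparator antibiotic or test compound. Survival recorded over 48 h.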

cellular TrxR in CRKP = assay: Cellular TrxR activity assay; format: cell-based, Klebsiella pneumonia; conditions: read-out: IC50, cellular TrxR; CRKP treated 4 h, TrxR assay kit
In short: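 Overnight CRKP culture diluted and regrown to mid-log phase (OD600 0.6). Suspensions exposed to test compound at 0, 2.5, 5, 10 or 20 μM for 4 h. Cellular TrxR activity measured with a commercial TrxR activity kit.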

recombinant CRKP TrxR = assay: Inhibition of recombinant CRKP TrxR; format: biochemical, Klebsiella pneumonia; conditions: read-out: IC50, recombinant CRKP TrxR; DTNB reduction assay
In short: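 TrxR activity read by DTNB reduction assay (NADPH plus DTNB, A412 change over 5 min at 37 °C). Ki came from varying DTNB 0–2 mM and test compound 0–40 μM, fitted to a competitive inhibition model. Reversibility: NADPH-prereduced enzyme (100 μM, 10 min) was treated with 30 μM compound for 30 min, then NAP-5 desalted. Alternatively, after 30 min RT exposure, enzyme was dialysed 4 h at 4 °C (15,000 Da cutoff).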

CRKP [4] = assay: Intracellular superoxide radical detection; format: cell-based, Klebsiella pneumonia; conditions: 4 h
In short: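 Mid-log CRKP (OD600 0.6) loaded with DHE for 20 min at 37 °C with shaking, treated with test compound at 0, 10, 20 or 40 μM for 4 h, and washed three times in ice-cold PBS. Flow cytometry collected 100,000 cells. For HPLC, cells at OD600 0.3 took up 20 μM DHE for 20 min, were exposed to 0 or 80 μM for 4 h and washed, with synthesized 2-OH E+ as reference.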

DNA from CRKP = assay: DNA degradation assay; set-up: species or system Klebsiella pneumonia; conditions: purified CRKP DNA, 30 min
In short: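 Genomic DNA extracted from CRKP with a kit and checked by micro-spectrophotometry and agarose gel. DNA mixed with varying concentrations of test compound on ice for 30 min, also with 10 mM H2O2 for 30 min. DNA (30 ng/μL) additionally incubated with 40 μM for 2 h on ice. Degradation read by EB-stained polyacrylamide gel electrophoresis.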

cellular GR in CRKP = assay: Cellular GR activity assay; format: cell-based, Klebsiella pneumonia; conditions: CRKP treated 4 h, GR assay kit
In short: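 CRKP overnight culture diluted and regrown to mid-log phase (OD600 0.6), then treated with test compound. Cellular glutathione reductase activity measured with a commercial GR activity kit.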

CRKP [5] = assay: Time-killing assay; format: cell-based, Klebsiella pneumonia; conditions: 0-80 μM
In short: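 Overnight CRKP culture diluted 2000-fold and grown to OD600 0.4–0.6, then diluted to OD600 0.1 and plated in 96-well format. Test compound added at 0, 10, 20, 40 or 80 μM. Growth read hourly by microplate reader for 12 h.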

recombinant CRKP GR = assay: Inhibition of recombinant CRKP GR; format: biochemical, Klebsiella pneumonia
In short: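 Purified CRKP GR (final 2 nM) in 50 mM Tris-HCl pH 7.5 with 2 mM EDTA was preincubated with test compound at 37 °C for 30 min. GSSG and NADPH were then added, with A340 read at 10 s and after 5 min at 37 °C. Ki came from varying GSSG 0–5 mM and compound 0–20 μM under a competitive model. Reversibility: 30 min RT exposure, then NAP-5 desalting (1 mM GSSG, 300 μM NADPH) or 4 °C, 4 h dialysis (15,000 Da cutoff).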

CRKP [6] = assay: Cell membrane integrity; format: cell-based, Klebsiella pneumonia; conditions: 0-40 μM, 4 h, vs control
In short: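 Membrane integrity read from PI uptake: CRKP exposed to test compound at 0, 10, 20 or 40 μM, then analysed by single-parameter flow cytometry collecting 100,000 cells per sample.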

Question: `C[C@@H](O)[C@H]1C(=O)N2C(C(=O)O)=C(S[C@@H]3CN[C@H](C(=O)N(C)C)C3)[C@H](C)[C@H]12` [Meropenem] was tested. Which MIC of antibiotic (CRKP [1]; CRKP) did it give?
Answer: The MIC of antibiotic was 40 µM.

Question: And the “FIC index (Au10)” value (CRKP [1])?
Answer: Its value is 0.35.

Question: What about the “FIC index (Au17)” value (CRKP [1]) of the same molecule?
Answer: The value was 0.45.

Question: And the “FIC index (Auranofin)” value (CRKP [1]; CRKP)?
Answer: Its value is 0.625.

Question: What does the source list for `COc1ccc2ccc([O-])c(C=NC3CCCCC3N=Cc3cc(F)ccc3[O-])c2c1.F[P-](F)(F)(F)(F)F.[Au+3]` [Au4, [1-((E)-(((1S,2R)-2-(((E)-5-fluoro-2-hydroxybenzylidene)amino)cyclohexyl)imino)methyl)-7-methoxynaphthalen-2-ol] Au(III) hexafluorophosphate]?
Answer: MIC, CRKP (Clinical) (CRKP (Clinical)): 10 µM; MIC, CRPA (Clinical) (CRPA (Clinical)): >20 µM; MIC, CRPA (CRPA): >20 µM; MIC, CRAB (Clinical) (CRAB (Clinical)): >20 µM; MIC, CRKP (CRKP [2]): 10 µM; MIC, VISA (VISA): >20 µM; MIC, CREC (CREC): 20 µM; MIC, CREC (Clinical) (CREC (Clinical)): 20 µM

Question: For `CC(C)CCCCC(=O)N[C@@H](CCN)C(=O)N[C@H](C(=O)N[C@@H](CCN)C(=O)N[C@H]1CCNC(=O)[C@H]([C@@H](C)O)NC(=O)[C@H](CCN)NC(=O)[C@H](CCN)NC(=O)[C@H](CC(C)C)NC(=O)[C@@H](CC(C)C)NC(=O)[C@H](CCN)NC1=O)[C@@H](C)O` [Colistin B] ({Heptanoyl(6-Me)}-[Dab]T[Dab][Dab][Dab][dL]L[Dab][Dab]T; lactam 4-C), which MIC (CRKP (Clinical)) is on record?
Answer: Its MIC is 100 µM (≈ 116 µg/mL).

Question: And the MIC (CRPA (Clinical))?
Answer: Its MIC is 3 µM (≈ 3.47 µg/mL).

Question: What about the MIC (CRPA) of the same molecule?
Answer: Its MIC is 3 µM (≈ 3.47 µg/mL).

Question: And the MIC (CRAB (Clinical))?
Answer: The MIC was 3 µM (≈ 3.47 µg/mL).

Question: And the MIC (CRKP [2])?
Answer: The MIC was 50 µM (≈ 57.8 µg/mL).

Question: And the MIC (CREC)?
Answer: The MIC was 1 µM (≈ 1.16 µg/mL).

Question: What about the MIC (CREC (Clinical)) of the same molecule?
Answer: Its MIC is 1 µM (≈ 1.16 µg/mL).

Question: And the “mice surviving more than 24 h” value (CRKP [3])?
Answer: The value was “no mice”.

Question: With `CO/N=C(\C(=O)N[C@@H]1C(=O)N2C(C(=O)[O-])=C(C[N+]3(C)CCCC3)CS[C@H]12)c1csc(N)n1` [Cefepime] as the molecule, how does the “MIC of antibiotic in the presence of Au10” value (CRKP [1]; Au10 2 μM, CRKP) read?
Answer: The value was 5 µM.

Question: What about the MIC of antibiotic (CRKP [1]; CRKP) of the same molecule?
Answer: Its MIC of antibiotic is 20 µM.

Question: And the “FIC index (Au10)” value (CRKP [1])?
Answer: Its value is 0.45.

Question: And the “FIC index (Au17)” value (CRKP [1])?
Answer: The value was 0.70.

Question: And the “FIC index (Auranofin)” value (CRKP [1]; CRKP)?
Answer: The value was 0.525.

Question: How did the “MIC, CRKP (Clinical)” value (CRKP (Clinical)) turn out when `CC(=O)OC[C@H]1O[C@@H]([S-])[C@H](OC(C)=O)[C@@H](OC(C)=O)[C@@H]1OC(C)=O.CCP(CC)CC.[Au+]` [Auranofin] was run?
Answer: Its value is over 20 µM.

Question: And the IC50 (cellular TrxR in CRKP)?
Answer: The IC50 was 11.6 µM.

Question: What about the “MIC, CRPA (Clinical)” value (CRPA (Clinical)) of the same molecule?
Answer: The value was over 20 µM.

Question: What about the “MIC, CRPA” value (CRPA) of the same molecule?
Answer: Its value is over 20 µM.

Question: What about the “MIC, CRAB (Clinical)” value (CRAB (Clinical)) of the same molecule?
Answer: Its value is 20 µM.

Question: And the “MIC, CRKP” value (CRKP [2])?
Answer: The value was over 20 µM.

Question: What about the IC50 (recombinant CRKP TrxR) of the same molecule?
Answer: Its IC50 is 27.2 µM.

Question: What about the “MIC, VISA” value (VISA) of the same molecule?
Answer: The value was 0.5 µM.

Question: What about the “2-OH E+ formation (HPLC)” value (CRKP [4]; 80 μM) of the same molecule?
Answer: The value was “no detectable 2-OH E^+”.

Question: What about the “intracellular ROS (superoxide, DHE probe)” value (CRKP [4]; 10, 20, 40 μM, vs control) of the same molecule?
Answer: Its value is “did not induce ROS generation”.

Question: What about the “MIC, CREC” value (CREC) of the same molecule?
Answer: The value was over 20 µM.

Question: And the “DNA degradation (gel electrophoresis)” value (DNA from CRKP)?
Answer: Its value is “did not demonstrate DNA degradation effect”.

Question: What about the “IC50, cellular GR” value (cellular GR in CRKP) of the same molecule?
Answer: Its value is “did not show any inhibitory effects”.

Question: And the “bacterial growth over 12 h” value (CRKP [5])?
Answer: Its value is “only a marginal inhibitory effect”.

Question: And the “interaction with cefepime or meropenem” value (CRKP [1]; checkerboard, CRKP)?
Answer: Its value is “did not exhibit any synergistic interaction”.

Question: What about the “inhibition of recombinant GR at 40 μM” value (recombinant CRKP GR) of the same molecule?
Answer: The value was “did not exhibit inhibitory effects”.

Question: What about the “MIC, CREC (Clinical)” value (CREC (Clinical)) of the same molecule?
Answer: Its value is over 20 µM.

Question: What about the “PI red fluorescence intensity (membrane integrity)” value (CRKP [6]) of the same molecule?
Answer: Its value is “did not show a significant difference”.

Question: What does the source list for `C[C@@H](O)[C@H]1C(=O)N2C(C(=O)O)=C(SCCN=CN)C[C@H]12` [Imipenem]?
Answer: MIC (CRKP (Clinical)): 100 µM (≈ 29.9 µg/mL); MIC (CRPA (Clinical)): 100 µM (≈ 29.9 µg/mL); MIC (CRPA): 200 µM (≈ 59.9 µg/mL); MIC (CRAB (Clinical)): 200 µM (≈ 59.9 µg/mL); MIC (CRKP [2]): 200 µM (≈ 59.9 µg/mL); MIC (CREC): 50 µM (≈ 15 µg/mL); MIC (CREC (Clinical)): 100 µM (≈ 29.9 µg/mL)
